SENP1 inh = blocks the human SENP1 SUMO protease catalytic domain; AID 624204; inhibition, % at 10 µM; recombinant SENP1 catalytic domain, CyPet-SUMO1-YPet FRET cleavage; Q9P0U3; actives 0.21% (n = 360,000);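 active = inhibition at least 30% at 10 µM, raw YFP signal under a set limit, fluorescence ratio 0.5 to 1.5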;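 note: 0% = enzyme with DMSO and 100% = no enzyme wells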
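Assay system: hSENP1 catalytic domain, recombinant. Amount: SENP1 enzyme, 20 pM final. Schedule: 50 min reaction, RT, dark. Technique: FRET, CFP and YFP emission. Control set: no-enzyme wells low, DMSO-plus-enzyme wells high control.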
SENP8 block-1 = blocks the human protease SENP8; purified SENP8, Z-RLRGG-aminoluciferin cleavage, luminescence; inhibition, % at 10 µM; Q96LD8; AID 2540; actives 1.2% (n = 330,000); in the data active = inhibition above about 50%
HSP90 inh = inhibitors of HSP90 luciferase refolding in rabbit reticulocyte lysate. luciferase refolding luminescence, 3 h. actives 0.91% (n = 290,000). inhibition, % at 5.6 µM;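 active = inhibition above the screen-wide mean plus 3 SD, computed separately per campaign, cut at about 16% in these data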;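 note: 0% = DMSO wells and 100% = 60 µM geldanamycin wells; inhibitors lower the luminescence because luciferase stays unfolded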
SENP7 block = inhibitors of human SENP7 protease; inhibition, % at 5 µM; recombinant SENP7, Z-RLRGG-aminoluciferin luminescence, 40 min; AID 434973; Q9BQF6; actives 1.5% (n = 330,000);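 active = inhibition above about 50% at the single test dose, limit read from the data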;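 note: plate controls were DMSO with enzyme for no effect and no enzyme buffer wells for full effect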
Target sequence (Q9BQF6 706-1050 limits assumed): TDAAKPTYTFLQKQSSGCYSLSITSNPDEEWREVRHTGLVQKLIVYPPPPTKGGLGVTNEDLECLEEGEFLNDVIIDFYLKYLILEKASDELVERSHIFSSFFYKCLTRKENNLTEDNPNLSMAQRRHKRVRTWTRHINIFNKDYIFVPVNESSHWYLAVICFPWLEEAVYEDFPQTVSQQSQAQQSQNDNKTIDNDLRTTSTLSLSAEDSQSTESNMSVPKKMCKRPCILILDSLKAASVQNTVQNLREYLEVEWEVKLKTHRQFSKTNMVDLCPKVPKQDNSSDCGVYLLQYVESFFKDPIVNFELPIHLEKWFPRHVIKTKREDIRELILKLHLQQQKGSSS
SENP8 block-2 = SENP8 (human) protease inhibition. Q96LD8. recombinant SENP8, Nedd8 substrate fluorescence. inhibition, % at 20 µM. actives 0.64% (n = 360,000). AID 602440; in the data active = inhibition mostly above about 40%, no sharp cut-off; inactive = mostly below about 27%
SENP6 block = blocks the human protease SENP6; Q9GZR1; Recombinant SENP6 catalytic domain, aminoluciferin luminescence; inhibition, % at 10 µM; actives 1.8% (n = 330,000);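 active = inhibition above about 50% at the single tested dose, limit read from the data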;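 note: plate controls were DMSO wells with enzyme for no effect and DMSO wells lacking enzyme for full effect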
SENP8 confirm = confirmation of human SENP8 protease inhibitors | shares compounds with SENP7 block | actives 40% (n = 6,200) | AID 488912 | Recombinant SENP8, Z-RLRGG-aminoluciferin luminescence, 60 min | inhibition, % at 12.5 µM;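 active = mean inhibition across replicates above about 50%, limit read from the data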
SENP6 confirm = confirmation of human SENP6 protease inhibitors; shares compounds with SENP7 block; recombinant SENP6, Z-RLRGG-aminoluciferin luminescence; inhibition, % at 12.5 µM; actives 58% (n = 6,200)
SENP7 conf = confirmation of human SENP7 protease inhibitors | actives 69% (n = 6,200) | shares compounds with SENP7 block | inhibition, % at 12.5 µM | recombinant SENP7, Z-RLRGG-aminoluciferin luminescence, 40 min
Casp3 select = selectivity test for SENP inhibitors: human caspase-3 inhibition. shares compounds with SENP7 block. purified caspase-3, Z-DEVD-aminoluciferin luminescence, 60 min. inhibition, % at 12.5 µM. actives 60% (n = 6,200). AID 488918;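 active = mean inhibition above about 50%, limit read from the data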;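 note: plate controls were enzyme with DMSO for no effect and wells without caspase-3 for full effect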
Target sequence (P42574 28-227 limits assumed): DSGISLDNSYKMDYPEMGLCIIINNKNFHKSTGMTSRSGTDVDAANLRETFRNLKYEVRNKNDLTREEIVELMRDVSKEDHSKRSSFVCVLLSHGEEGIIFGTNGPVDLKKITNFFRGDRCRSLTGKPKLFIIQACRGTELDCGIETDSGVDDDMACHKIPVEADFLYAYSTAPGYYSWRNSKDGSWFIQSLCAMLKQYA
SENP luc ctr = counter-screen for SENP inhibitors: luminescence interference; shares compounds with SENP7 block; Pre-incubated SENP8/Z-RLRGG-aminoluciferin, luciferase luminescence interference; actives 39% (n = 6,200); inhibition, % at 12.5 µM;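 active = mean inhibition above about 50% when retested at one dose, limit read from the data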;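 note: plate controls were DMSO wells with completed reaction for no effect and substrate without enzyme for full effect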
The depositor's hits bear a star. The list is not random: actives were taken first. Their share in the collection is about 2.9%.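 Rule for the calls, unless noted: active = mean inhibition above about 50% in the one-dose retest (limit read from the data); inactive = the rest.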

How did Cc1nnc(SCc2cccc([N+](=O)[O-])c2)s1 do in these assays?
SENP1 inh: 2; SENP8 block-1: 0; HSP90 inh: -2; SENP7 block: -5; SENP8 block-2: 13; SENP6 block: 8

How did O=C(Nc1ccccc1)Nc1ccc2ncoc2c1 do in these assays?
SENP1 inh: 2; SENP8 block-1: 25; HSP90 inh: -3; SENP7 block: 62*; SENP8 block-2: -10; SENP6 block: 0; SENP8 confirm: 58*; SENP6 confirm: 53*; SENP7 conf: 82*; Casp3 select: 67*; SENP luc ctr: 58*

What do the screens show for `CC1Sc2ccc(C(=O)OCc3ccccc3Cl)cc2NC1=O` (stereo not given)?
SENP1 inh: -1; SENP8 block-1: 6; SENP7 block: 70*; SENP8 block-2: -9; SENP6 block: 55*; SENP8 confirm: -24; SENP6 confirm: -11; SENP7 conf: -1; Casp3 select: 2; SENP luc ctr: -5

How did CCCc1nc2ccc(C)cn2c1Cc1ccc(C)cc1 do in these assays?
SENP1 inh: -9; SENP8 block-2: -217

How did CCCCc1nnc(NC(=O)c2ccc3[nH]c(=O)c(=O)[nH]c3c2)s1 do in these assays?
SENP1 inh: -19; SENP8 block-1: -2; HSP90 inh: 0; SENP7 block: 0; SENP8 block-2: -376; SENP6 block: -15

How did O=C(COC(=O)c1ccc([N+](=O)[O-])s1)Nc1cccc(S(=O)(=O)NC2=NCCCCC2)c1 do in these assays?
SENP1 inh: 5; SENP8 block-1: 61*; HSP90 inh: -2; SENP7 block: 37; SENP8 block-2: 19; SENP6 block: 65*; SENP8 confirm: 80*; SENP6 confirm: 87*; SENP7 conf: 45; Casp3 select: 10; SENP luc ctr: 1

Results for Cc1cc[n+](C2=C([O-])c3ccccc3C(=O)/C2=N\S(=O)(=O)c2cccs2)cc1C ?
SENP1 inh: 1; SENP8 block-1: 39; HSP90 inh: 8; SENP7 block: 16; SENP8 block-2: 29; SENP6 block: 60*; SENP8 confirm: 18; SENP6 confirm: 30; SENP7 conf: 11; Casp3 select: 1; SENP luc ctr: 3

Results for Cc1oc(C(C)(C)C)cc1C(=O)Nc1cccc(C(=O)O)c1 ?
SENP1 inh: 2; SENP8 block-1: -5; HSP90 inh: 10; SENP7 block: -1; SENP8 block-2: 6; SENP6 block: 3

How did Cc1ccsc1/C=N/NC(=O)c1ccccn1 do in these assays?
SENP1 inh: 2; SENP8 block-1: 30; HSP90 inh: -2; SENP7 block: 47; SENP8 block-2: -3; SENP6 block: 61*; SENP8 confirm: 50; SENP6 confirm: 40; SENP7 conf: 78*; Casp3 select: 84*; SENP luc ctr: 60*

Results for COC(=O)/C=c1\sc2ncnn2c1=O ?
SENP1 inh: -1; SENP8 block-1: 7; HSP90 inh: 1; SENP7 block: 6; SENP8 block-2: 16; SENP6 block: 85*; SENP8 confirm: 6; SENP6 confirm: 1; SENP7 conf: -4; Casp3 select: -3; SENP luc ctr: -2

How did Nc1ncnc(Oc2ccccc2F)c1[N+](=O)[O-] do in these assays?
SENP1 inh: 1; SENP8 block-1: -5; HSP90 inh: -1; SENP7 block: -5; SENP8 block-2: 9; SENP6 block: -30

How did CN(CCCNC(=O)CSc1cc(=O)n(C)c2cc(Cl)ccc12)Cc1ccccc1 do in these assays?
SENP1 inh: 0; SENP8 block-1: 3; HSP90 inh: -3; SENP7 block: 75*; SENP8 block-2: -19; SENP6 block: 8; SENP8 confirm: -14; SENP6 confirm: -11; SENP7 conf: -14; Casp3 select: 2; SENP luc ctr: -7

How did c1ccc(-c2nc(-c3ccncc3)no2)cc1 do in these assays?
SENP1 inh: 2; SENP8 block-1: 58*; HSP90 inh: -3; SENP7 block: 80*; SENP8 block-2: 18; SENP6 block: 82*; SENP8 confirm: -30; SENP6 confirm: -1; SENP7 conf: 50; Casp3 select: 32; SENP luc ctr: -2

Results for COc1ccc2[nH]c3c(=O)n(Cc4ccc(C(=O)N5CCC(C(N)=O)CC5)cc4)c(=S)[nH]c3c2c1 ?
SENP1 inh: 1; SENP8 block-1: 67*; HSP90 inh: -1; SENP7 block: 57*; SENP8 block-2: -300; SENP6 block: 69*; SENP8 confirm: 73*; SENP6 confirm: 72*; SENP7 conf: 87*; Casp3 select: 68*; SENP luc ctr: 41

How did COc1ccc(S(=O)(=O)N2CCOCC2)cc1NC(=O)COC(=O)c1ccc([N+](=O)[O-])s1 do in these assays?
SENP1 inh: 2; SENP8 block-1: 67*; SENP7 block: 33; SENP8 block-2: 37; SENP6 block: 53*; SENP8 confirm: -6; SENP6 confirm: 83*; SENP7 conf: 35; Casp3 select: 3; SENP luc ctr: 3

Results for Cc1ccc(CCNC(=O)c2coc3nc4ccccc4nc23)cc1 ?
SENP1 inh: 10; SENP8 block-1: -8; HSP90 inh: 2; SENP7 block: -5; SENP8 block-2: -493; SENP6 block: 3

Results for O=C(C=Cc1ccccn1)c1ccccc1 ?
SENP1 inh: -1; SENP8 block-2: 17

What do the screens show for `O=C(N/N=C/c1cc2c(cc1[N+](=O)[O-])OCO2)c1ccccn1`?
SENP1 inh: 4; SENP8 block-1: -4; HSP90 inh: -2; SENP7 block: 1; SENP8 block-2: -22; SENP6 block: 9

What do the screens show for `Cc1cc(NC(=O)COC(=O)c2c(C)nn(-c3ccccc3)c2C)no1`?
SENP1 inh: 0; SENP8 block-1: 7; HSP90 inh: -1; SENP7 block: 7; SENP8 block-2: 14; SENP6 block: 2

Assay outcomes as filed in PubChem.
